In ChEMBL document CHEMBL1137561 (J Med Chem, 2007):
pEC50, pKi: −log10 of the molar value.

Tests used:
[1] = tested on: Human immunodeficiency virus 1; assay: Antiviral activity against HIV1 with reverse transcriptase K103N mutation in MT4 cells assessed as inhibition of viral induced cytopathic effect by MTT method; assay type: functional, organism-based; conditions: Human immunodeficiency virus 1, MT4
Summary of the method: (§1)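 MT-4 cells infected with the HIV-1 NNRTI-resistant mutant strain. Viable cells scored at day 5 post-infection by the MTT tetrazolium colorimetric method. […] Values are means ± SD from at least two experiments.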

[2] = tested on: Human immunodeficiency virus 1; assay: Antiviral activity against HIV1 with reverse transcriptase Y181C mutation in MT4 cells assessed as inhibition of viral induced cytopathic effect by MTT method; assay type: functional, organism-based; conditions: Human immunodeficiency virus 1, MT4; summary of the method: as §1
[3] = tested on: Human immunodeficiency virus 1; assay: Antiviral activity against HIV1 with reverse transcriptase Y188L mutation in MT4 cells assessed as inhibition of viral induced cytopathic effect by MTT method; assay type: functional, organism-based; conditions: Human immunodeficiency virus 1, MT4
Summary of the method: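 MT-4 cells infected with the HIV-1 NNRTI-resistant mutant strain. Viable cells scored at day 5 post-infection by the MTT tetrazolium colorimetric method. Values are means ± SD from at least two experiments.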

[4] = Cytotoxicity against MT4 cells after 4 days by MTT method; assay type: cell-based; conditions: human
Summary of the method: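 Mock-infected (noninfected) MT-4 cells, run in parallel with the antiviral test. Viable cells read by the MTT tetrazolium colorimetric method. […] Means ± SD from at least two experiments. The top concentration was limited where compounds precipitated in the culture medium.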

[5] = Selectivity index, ratio of CC50 for MT4 cells to EC50 for HIV1 NL43 infected MT4 cells; assay type: functional
[6] = tested on: Human immunodeficiency virus 1; assay: Antiviral activity against HIV1 with reverse transcriptase IRLL98 mutation in MT4 cells assessed as inhibition of viral induced cytopathic effect by MTT method; assay type: functional, organism-based; conditions: Human immunodeficiency virus 1, MT4
[7] = Resistance index, Ratio of EC50 for drug-resistant HIV1 with RT K103N mutation in MT4 cells to EC50 for HIV1 NL43 in MT4 cells
[8] = Resistance index, Ratio of EC50 for drug-resistant HIV1 with RT Y181C mutation in MT4 cells to EC50 for HIV1 NL43 in MT4 cells
[9] = Resistance index, Ratio of EC50 for drug-resistant HIV1 with RT IRLL98 mutation in MT4 cells to EC50 for HIV1 NL43 in MT4 cells
[10] = tested on: Human immunodeficiency virus 1; assay: Antiviral activity against HIV1 NL43 in MT4 cells assessed as inhibition of viral induced cytopathic effect after 5 days by MTT method; conditions: Human immunodeficiency virus 1, NL43, MT4, 120 h
[11] = target: Human immunodeficiency virus type 1 reverse transcriptase (Human immunodeficiency virus 1, UniProt Q72547); assay: Inhibition of wild type HIV1 3B reverse transcriptase
[12] = target: Human immunodeficiency virus type 1 reverse transcriptase (Human immunodeficiency virus 1, UniProt Q72547, K103N); assay: Inhibition of HIV1 reverse transcriptase K103N mutant
[13] = target: Human immunodeficiency virus type 1 reverse transcriptase (Human immunodeficiency virus 1, UniProt Q72547, L100I); assay: Inhibition of HIV1 reverse transcriptase L100I mutant
[14] = target: Human immunodeficiency virus type 1 reverse transcriptase (Human immunodeficiency virus 1, UniProt Q72547, V106A); assay: Inhibition of HIV1 reverse transcriptase V106A mutant
[15] = target: Human immunodeficiency virus type 1 reverse transcriptase (Human immunodeficiency virus 1, UniProt Q72547, V179D); assay: Inhibition of HIV1 reverse transcriptase V179D mutant
[16] = Inhibition of HIV1 reverse transcriptase Y1811 mutant; parameters: species or system Human immunodeficiency virus 1
Summary of the method: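 Recombinant HIV-1 RT Y181I mutant, purified to >95%, 10 min preincubation with inhibitor. Radioactive nucleotide incorporation into poly(rA)/oligo(dT) 10:1 was followed at varied nucleotide substrate levels, sampling every 2 min for initial velocities. Inhibitor spanned 0.2–5 Ki. Ki came from Lineweaver-Burk and Dixon plots. Means ± SD of at least three experiments.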

[17] = target: Human immunodeficiency virus type 1 reverse transcriptase (Human immunodeficiency virus 1, UniProt Q72547, Y188L); assay: Inhibition of HIV1 reverse transcriptase Y188L mutant
[18] = Resistance index, Ratio of EC50 for drug-resistant HIV1 with RT Y188L mutation in MT4 cells to EC50 for HIV1 NL43 in MT4 cells

Compound | pEC50 [1] | pEC50 [2] | pEC50 [3] | CC50 at 96 h [4] | Ratio CC50/EC50 [5] | pEC50 [6] | Fold change [7] | Fold change [8] | Ratio EC50 [9] | pEC50 [10] | pKi [11] | pKi [12] | pKi [13] | pKi [14] | pKi [15] | pKi [16] | pKi [17] | Ratio EC50 [7] | Ratio EC50 [8] | Ratio EC50 [18]
CCCN(C)c1nc(C(C)c2c(F)cccc2F)cc(=O)[nH]1 (centres undefined) | 7.10 | 7.30 | < 5.00 | > 81000 nM | >135000 | 6.82 | 133 | 83 | 250 | 9.22 |  |  |  |  |  |  |  |  |  | 
CN1CCN(c2nc(Cc3c(F)cccc3F)cc(=O)[nH]2)CC1 |  |  |  | > 78000 nM | >13 |  |  |  |  | 5.22 | 4.95 | < 4.70 | < 4.70 | < 4.40 | < 4.40 | < 4.70 | < 4.70 |  |  | 
COc1ccccc1N1CCN(c2nc(Cc3c(F)cccc3F)c(C)c(=O)[nH]2)CC1 |  |  |  | 37000 nM | 170 |  |  |  |  | 6.66 | 6.60 | < 4.70 | 5.00 | 6.30 | 5.30 | < 4.70 | 4.59 |  |  | 
CC(c1cc(=O)[nH]c(N(C)C)n1)c1c(F)cccc1F (centres undefined) | 6.92 | 6.59 | < 5.00 | 89000 nM | 89000 | 6.17 |  |  | 670 | 9.00 |  |  |  | 6.30 |  |  |  | 120 | 260 | 
Cc1c(C(C)c2c(F)cccc2F)nc(N2CCCC(C)C2)[nH]c1=O (centres undefined) | 6.71 | 7.85 | 6.92 | > 72000 nM | >24000 | 6.70 |  |  | 67 | 8.52 |  |  |  |  |  |  |  | 64 | 5 | 40
Cc1c(Cc2c(F)cccc2F)nc(N(C)C2CCCCC2)[nH]c1=O | 5.36 | 6.85 | 5.21 | > 72000 nM | >8000 | 5.70 |  |  | 222 | 8.05 |  |  |  |  |  |  |  | 489 | 16 | 689
Cc1c(Cc2c(F)cccc2F)nc(N2CCN(c3ccccn3)CC2)[nH]c1=O |  |  |  | > 63000 nM | >5250 |  |  |  |  | 7.92 | 7.30 | < 4.70 | < 4.70 | 8.00 | 8.00 | < 4.70 | 6.31 |  |  | 
CCC(c1cc(=O)[nH]c(N(C)C)n1)c1c(F)cccc1F (centres undefined) | 6.74 | 6.37 | < 5.00 | 73000 nM | 36500 | 5.80 |  |  | 800 | 8.70 | 7.00 | 5.00 | 5.48 | 6.85 | 7.52 | < 4.70 | 5.30 | 90 | 215 | 
Cc1c(Cc2c(F)cccc2F)nc(N2CCCCC2)[nH]c1=O | < 5.00 | 6.85 | 5.00 | > 78000 nM | >26000 | 6.09 |  |  | 273 | 8.52 |  |  |  |  |  |  |  |  | 47 | 3333
Cc1c(Cc2c(F)cccc2F)nc(N2CCN(C)CC2)[nH]c1=O |  |  |  | > 75000 nM | >125 |  |  |  |  | 6.22 | 5.70 |  |  | 6.05 | < 4.40 |  |  |  |  | 
O=c1cc(Cc2c(F)cccc2F)nc(N2CCOCC2)[nH]1 | < 5.00 | < 5.00 | < 5.00 | > 81000 nM | >384 | < 5.00 |  |  |  | 6.68 | 6.15 | < 4.70 | 4.82 | 5.54 |  | < 4.70 | < 4.70 |  |  | 
Cc1c(Cc2c(F)cccc2F)nc(N2CCSCC2)[nH]c1=O | < 5.00 | < 5.00 | < 5.00 | > 74000 nM | >18500 | < 5.00 |  |  |  | 8.40 | 6.82 | < 4.70 | 5.30 | 7.05 | 4.40 | < 4.70 | < 4.70 |  |  | 
Cc1c(Cc2c(F)cccc2F)nc(N(C)C)[nH]c1=O | 5.62 | 5.74 | < 5.00 | > 89000 nM | >17800 | 6.30 |  |  | 100 | 8.30 | 7.00 | 5.05 | 5.00 | 6.15 | 5.80 | < 4.70 | 4.96 | 480 | 364 | 
Cc1c(C(C)c2c(F)cccc2F)nc(N2CCCC2)[nH]c1=O (centres undefined) | 6.81 | 7.15 | < 5.00 | > 78000 nM | >39000 | 6.70 |  |  | 100 | 8.70 |  |  |  |  |  |  |  | 77 | 35 | 
Cc1c(Cc2c(F)cccc2F)nc(N2CCOCC2)[nH]c1=O | < 5.00 | < 5.00 | < 5.00 | > 78000 nM | >3000 | < 5.00 |  |  |  | 7.59 | 7.30 | < 4.70 | 6.05 | 6.40 | 5.08 | < 4.70 | < 4.70 |  |  | 
